Series [1] concerns Oryctolagus cuniculus. As to the kind of experiment: Inhibition of erectile dysfunction in New Zealand white rabbit assessed as induction of SNP-potentiated penile erection at 3 mg/kg, po after 2 hrs. In kind it is functional, organism-based. Also noted: dose 3 mg/kg. A digest of the protocol:
(§1)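 Conscious New Zealand white rabbits, 3–4 kg, n = 4. Compound given orally, dissolved in distilled water. SNP (0.1 mg/kg in saline) injected 2 h later. Penile length (covered plus mucosa area) measured in cm with sliding calipers over a total of 2 h after dosing.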

Series [2] has as its target T1, Rod cGMP-specific 3',5'-cyclic phosphodiesterase subunit alpha (Bos taurus, UniProt P11541).
T1 sequence (P11541 whole entry): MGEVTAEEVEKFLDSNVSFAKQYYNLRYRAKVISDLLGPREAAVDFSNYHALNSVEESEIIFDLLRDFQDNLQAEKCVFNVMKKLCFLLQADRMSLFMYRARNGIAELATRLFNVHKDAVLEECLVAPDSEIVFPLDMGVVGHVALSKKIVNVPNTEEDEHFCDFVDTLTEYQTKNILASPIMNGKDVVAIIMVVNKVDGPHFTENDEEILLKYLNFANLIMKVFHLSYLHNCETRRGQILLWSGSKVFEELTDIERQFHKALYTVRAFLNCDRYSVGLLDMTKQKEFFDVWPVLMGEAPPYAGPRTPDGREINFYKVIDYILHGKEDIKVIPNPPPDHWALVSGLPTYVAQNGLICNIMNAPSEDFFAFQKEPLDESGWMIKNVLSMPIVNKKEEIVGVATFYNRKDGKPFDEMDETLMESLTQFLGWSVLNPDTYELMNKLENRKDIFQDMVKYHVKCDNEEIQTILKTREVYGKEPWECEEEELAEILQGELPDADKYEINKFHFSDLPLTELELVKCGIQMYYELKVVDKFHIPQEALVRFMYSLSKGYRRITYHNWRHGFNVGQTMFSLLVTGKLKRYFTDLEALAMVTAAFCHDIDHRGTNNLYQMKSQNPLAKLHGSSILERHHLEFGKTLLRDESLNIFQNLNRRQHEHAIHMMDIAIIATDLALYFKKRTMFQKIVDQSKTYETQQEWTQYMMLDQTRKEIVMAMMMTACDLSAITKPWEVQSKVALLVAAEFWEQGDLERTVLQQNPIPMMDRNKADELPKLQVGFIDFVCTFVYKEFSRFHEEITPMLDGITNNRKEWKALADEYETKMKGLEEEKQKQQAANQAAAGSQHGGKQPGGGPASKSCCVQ
The series is described as follows: Inhibition of bovine retina PDE6.

Series [3] concerns Liver microsomes. As to the kind of experiment: Metabolic stability in human liver microsomes. The series is classed as ADME, Microsome. A digest of the protocol:
(§2)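 Liver microsomes (human, rat or rabbit) incubated with compound (5) in pH 7.4 phosphate buffer with an NADPH-regenerating system (2.5 mM MgCl2, 2.5 mM glucose-6-phosphate, 1 mM NADP, 1 U/ml G6P dehydrogenase) at 37 °C for 1 h. Human microsomes at 1.25 mg/ml. Read-out was % parent remaining; metabolites analysed by LC/MS.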

Series [4] concerns the target cGMP-specific 3',5'-cyclic phosphodiesterase (Bos taurus, UniProt Q28156). As to the kind of experiment: Inhibition of bovine platelet PDE5.
Series [5] can be described thus: Metabolic stability in human liver microsomes assessed as compound remaining after 1 hr. In kind it is ADME, Microsome. As to conditions: read-out: Stability. A digest of the protocol: as §2
(In general: Liver microsomes are vesicles of endoplasmic reticulum, rich in cytochrome P450 enzymes.)

Series [6] is described as follows: Metabolic stability in rabbit liver microsomes assessed as compound remaining after 1 hr. In kind it is ADME, Oryctolagus cuniculus, Microsome. Particulars: read-out: Stability. The method, boiled down:
as §2

A short description of series [7]: Permeability across human Caco-2 cells. The series is classed as ADME, cell-based. Particulars: read-out: permeability. Background: Caco-2 cells form a polarised layer with tight junctions and transporters.
For series [8], the target named is Dual 3',5'-cyclic-AMP and -GMP phosphodiesterase 11A (Homo sapiens, UniProt Q9HCR9). As to the kind of experiment: Inhibition of human recombinant PDE11.
A short description of series [9]: Metabolic stability in rat liver microsomes assessed as compound remaining after 1 hr. The series is classed as ADME, Microsome. As to conditions: read-out: Stability. The method, boiled down:
as §2

Series [10] relates to Oryctolagus cuniculus. As to the kind of experiment: Inhibition of erectile dysfunction in New Zealand white rabbit assessed as induction of SNP-potentiated penile erection at 0.3 mg/kg, po after 2 hrs. The series is classed as functional, organism-based. On the set-up: dose 0.3 mg/kg. A digest of the protocol: as §1
A short description of series [11]: Inhibition of bovine platelet PDE3. On the set-up: species or system Bos taurus. The method, boiled down:
(§3)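 Enzyme sources: PDE1 from bovine heart, PDE2 from bovine heart, PDE3 from bovine platelet, PDE4 human recombinant, PDE6 from bovine retina, PDE11 human recombinant. IC50 values are the mean of more than 2 determinations.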

In series [12] the target is Phosphodiesterase 4 (Homo sapiens, UniProt P27815+Q08499+Q07343+Q08493). As to the kind of experiment: Inhibition of human recombinant PDE4. In kind it is protein assay. A digest of the protocol:
as §3

The nature of series [13]: Cytotoxicity against mouse L5178Y cells. The series is classed as cell-based.
Series [14] deals with hERG (KCNH2) (Homo sapiens, UniProt Q12809). As to the kind of experiment: Inhibition of human ERG at 10 uM.
A short description of series [15]: Inhibition of bovine heart PDE2. On the set-up: species or system Bos taurus. The method, boiled down: as §3
Series [16] in a line: Inhibition of bovine heart PDE1. Also noted: species or system Bos taurus. A digest of the protocol: as §3
Series [17] is described as follows: Aqueous solubility of the compound. As to conditions: aqueous medium. In kind it is physicochemical.
The nature of series [18]: Tmax in rabbit at 10 mg/kg, po. The series is classed as ADME, organism-based, Oryctolagus cuniculus. As to conditions: in vivo. On the set-up: dose 10 mg/kg, route oral. The method, boiled down: (§4)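 Oral dosing at 10 mg/kg in 0.5% Tween 80, given as the HCl salt, with n = 4 animals per species. Plasma PK parameters were determined: Tmax, Cmax, half-life and AUClast.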

The nature of series [19]: AUClast in rat at 10 mg/kg, po. In kind it is ADME, organism-based. Also noted: time 0 - last, dose 10 mg/kg, route oral. As to conditions: plasma. A digest of the protocol: as §4
Series [20] can be described thus: AUClast in rabbit at 10 mg/kg, po. In kind it is ADME, organism-based, Oryctolagus cuniculus. Also noted: time 0 - last, dose 10 mg/kg, route oral. Particulars: plasma. A digest of the protocol:
as §4

Series [21] is described as follows: Half life in rat at 10 mg/kg, po. Particulars: in vivo. Also noted: dose 10 mg/kg, route oral. In kind it is ADME, organism-based. The method, boiled down: as §4
Series [22] can be described thus: Cmax in rabbit at 10 mg/kg, po. The series is classed as ADME, organism-based, Oryctolagus cuniculus. Also noted: dose 10 mg/kg, route oral. As to conditions: in vivo. The method, boiled down: as §4
Series [23] can be described thus: Cmax in rat at 10 mg/kg, po. Also noted: dose 10 mg/kg, route oral. In kind it is ADME, organism-based. Particulars: in vivo. A digest of the protocol:
as §4

Series [24] in a line: Half life in rabbit at 10 mg/kg, po. In kind it is ADME, organism-based, Oryctolagus cuniculus. Also noted: dose 10 mg/kg, route oral. As to conditions: in vivo. The method, boiled down: as §4
Series [25] can be described thus: Tmax in rat at 10 mg/kg, po. In kind it is ADME, organism-based. On the set-up: dose 10 mg/kg, route oral. Particulars: in vivo. The method, boiled down:
as §4

The source made the active and inactive calls. The calls are words filed in the database; no cut-off is given here.

Sequence of Dual 3',5'-cyclic-AMP and -GMP phosphodiesterase 11A (Q9HCR9 whole entry): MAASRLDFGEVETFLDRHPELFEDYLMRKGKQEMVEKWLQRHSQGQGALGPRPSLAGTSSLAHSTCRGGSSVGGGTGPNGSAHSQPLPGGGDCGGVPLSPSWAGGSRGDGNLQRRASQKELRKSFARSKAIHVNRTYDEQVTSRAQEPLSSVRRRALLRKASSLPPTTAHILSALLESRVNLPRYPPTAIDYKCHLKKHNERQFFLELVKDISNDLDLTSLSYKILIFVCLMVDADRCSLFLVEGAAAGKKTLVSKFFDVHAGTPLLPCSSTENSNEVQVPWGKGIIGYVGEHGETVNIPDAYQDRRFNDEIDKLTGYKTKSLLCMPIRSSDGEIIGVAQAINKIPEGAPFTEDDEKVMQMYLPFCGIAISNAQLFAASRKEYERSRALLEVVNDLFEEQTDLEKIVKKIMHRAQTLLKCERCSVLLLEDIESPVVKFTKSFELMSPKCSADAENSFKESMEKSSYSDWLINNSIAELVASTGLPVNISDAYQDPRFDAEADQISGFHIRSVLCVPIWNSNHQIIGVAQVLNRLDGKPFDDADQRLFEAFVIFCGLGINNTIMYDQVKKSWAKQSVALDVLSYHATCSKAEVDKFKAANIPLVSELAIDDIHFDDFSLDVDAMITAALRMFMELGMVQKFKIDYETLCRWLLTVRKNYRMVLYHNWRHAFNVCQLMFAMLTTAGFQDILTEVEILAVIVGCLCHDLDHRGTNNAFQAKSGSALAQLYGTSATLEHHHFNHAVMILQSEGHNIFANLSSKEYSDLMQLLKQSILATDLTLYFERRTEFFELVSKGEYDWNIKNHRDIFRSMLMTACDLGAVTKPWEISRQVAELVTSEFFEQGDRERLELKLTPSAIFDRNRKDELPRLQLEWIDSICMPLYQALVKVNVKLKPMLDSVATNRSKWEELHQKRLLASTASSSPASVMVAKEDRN
Sequence of hERG (KCNH2) (Q12809 whole entry): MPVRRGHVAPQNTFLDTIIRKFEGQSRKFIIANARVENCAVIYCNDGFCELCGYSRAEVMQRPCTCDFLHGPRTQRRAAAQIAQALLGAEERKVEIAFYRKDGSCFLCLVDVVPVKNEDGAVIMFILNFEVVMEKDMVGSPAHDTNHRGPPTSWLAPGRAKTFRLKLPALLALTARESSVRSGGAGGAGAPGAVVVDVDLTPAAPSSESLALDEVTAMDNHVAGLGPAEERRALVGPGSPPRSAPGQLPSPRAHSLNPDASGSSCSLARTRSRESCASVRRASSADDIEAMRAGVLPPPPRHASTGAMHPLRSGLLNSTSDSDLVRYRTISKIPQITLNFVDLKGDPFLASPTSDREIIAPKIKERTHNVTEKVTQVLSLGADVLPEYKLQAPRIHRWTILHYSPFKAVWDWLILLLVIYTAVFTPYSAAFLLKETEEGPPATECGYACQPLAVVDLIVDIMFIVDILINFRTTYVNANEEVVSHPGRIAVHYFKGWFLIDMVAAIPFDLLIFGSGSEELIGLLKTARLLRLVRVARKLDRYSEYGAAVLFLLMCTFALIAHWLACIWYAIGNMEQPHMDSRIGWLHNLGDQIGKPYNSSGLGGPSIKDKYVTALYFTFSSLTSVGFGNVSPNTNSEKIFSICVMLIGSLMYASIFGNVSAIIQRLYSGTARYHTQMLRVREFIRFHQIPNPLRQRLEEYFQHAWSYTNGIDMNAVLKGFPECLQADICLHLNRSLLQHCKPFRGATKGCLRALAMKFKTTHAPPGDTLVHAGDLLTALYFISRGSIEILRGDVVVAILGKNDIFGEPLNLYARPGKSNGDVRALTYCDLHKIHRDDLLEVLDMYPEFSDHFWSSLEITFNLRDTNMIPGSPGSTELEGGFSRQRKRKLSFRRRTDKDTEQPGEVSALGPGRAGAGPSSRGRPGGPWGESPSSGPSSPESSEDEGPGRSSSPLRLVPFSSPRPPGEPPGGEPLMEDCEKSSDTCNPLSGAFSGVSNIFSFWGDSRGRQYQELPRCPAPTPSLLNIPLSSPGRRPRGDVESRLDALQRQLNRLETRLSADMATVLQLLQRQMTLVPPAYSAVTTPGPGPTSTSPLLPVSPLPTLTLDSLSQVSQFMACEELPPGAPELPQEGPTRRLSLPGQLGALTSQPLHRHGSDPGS

Usually inhibition stands for the change of the read-out against control, counted positive when it falls. The IC50 is the concentration needed to halve the response being measured. Turning to `CN1CC(=O)N2[C@H](c3ccc4c(c3)OCO4)c3[nH]c4ccccc4c3C[C@@H]2C1=O`, in series [1], the inhibition result is “Active”. In addition, the IC50 in [2] worked out at 3000 nM.

Regarding `COc1ccc(CNc2ncnc3c(CCO)c(OC)c(NS(=O)(=O)N(C)C)cc23)cc1Cl`, the Stability entry in series [3] was “Unstable”. Moreover, the IC50 came out at 7950 nM in [2] and 12 nM in series [4].

Turning to `CCC(=O)N(C)c1cc2c(NCc3ccc(OC)c(Cl)c3)ncnc2c(CCO)c1OC`, the inhibition result in series [1] is “Active”. In addition, the remaining at 1 h in series [5] was 16%; in [6], more than 90%; in series [9], more than 90%. Also, in series [7], the Papp is 17 ×10⁻⁶ cm/s. In addition, the IC50 in series [2] was found to be 320 nM; in series [8], 5200 nM; in series [4] it was 1 nM.

As to `COc1ccc(CNc2ncnc3c(CCO)c(OC)c(N(C)C(=O)C(C)C)cc23)cc1Cl`, the remaining at 1 h in [5] was 4.8%. The IC50 amounted to 1100 nM in [2] and 3 nM in series [4].

As to `COC(=O)N(C)c1cc2c(NCc3ccc(OC)c(Cl)c3)ncnc2c(CCO)c1OC` [listing 1 of 2 here], the inhibition entry in series [10] is “Active”.

In general, CC50 refers to the concentration giving 50% cytotoxicity. As a reminder, the solubility is the dissolved amount per volume that the medium holds. `COC(=O)N(C)c1cc2c(NCc3ccc(OC)c(Cl)c3)ncnc2c(CCO)c1OC` [listing 2 of 2 here]: the IC50 in series [11] came out at 43000 nM; in series [12], 84000 nM; in [15] it was 32000 nM; in series [2], 140 nM; in [8] it was 12000 nM; in series [4], 0.6 nM. Moreover, it took 12000 nM to reach half-maximal inhibition in series [16] (IC50). In series [13], this compound returned a CC50 of 85000 nM. In addition, the remaining at 1 h in series [5] is 85%. Besides, the inhibition at 10 µM in series [14] is less than 20%. Moreover, the Papp in series [7] amounted to 35 ×10⁻⁶ cm/s. The compound further registered a solubility in [17] of more than 2000 µg/mL.

Take `COc1ccc(CNc2ncnc3c(CCO)c(OC)c(N(C)C(=O)C4CC4)cc23)cc1Cl`: the remaining at 1 h in series [5] was 25%. Further, the values for the IC50 in [2] and in [4] were 340 nM and 1 nM, respectively.

With `COC(=O)Nc1cc2c(NCc3ccc(OC)c(Cl)c3)ncnc2c(CCO)c1OC`, the remaining at 1 h in [5] was 72%. The values for the IC50 in series [2], in series [8] and in series [4] were 710 nM, 5700 nM and 3 nM, respectively.

In the case of `COc1ccc(CNc2ncnc3c(CCO)c(OC)c(NS(C)(=O)=O)cc23)cc1Cl`, the Stability entry in [3] is given as “Unstable”. Inhibition in [4] was half-maximal at 11 nM (IC50).

On to `CCC(=O)N(CC)c1cc2c(NCc3ccc(OC)c(Cl)c3)ncnc2c(CCO)c1OC`, for which the remaining at 1 h in series [5] amounted to 5.5%. Moreover, half-maximal inhibition in series [4] (IC50) required 1 nM.

`CCOC(=O)Nc1cc2c(NCc3ccc(OC)c(Cl)c3)ncnc2c(CCO)c1OC`: the IC50 in series [2] stood at 600 nM; in series [8], 5000 nM; in [4], 17 nM.

What is called Tmax is the time at which the peak concentration occurs. The term AUC(0-t) denotes the area under the concentration-time curve up to a stated or last time point. Low readings indicate low exposure, high ones high exposure. The half-life is how long it takes for the measured level to halve. Read a low half-life as fast loss. For orientation: Cmax means the peak of the concentration-time curve. For `COC(=O)N(C)c1cc2c(NCc3ccc(OC)c(Cl)c3)ncnc2c(CCO)c1OC.Cl`, the Tmax in [18] worked out at 2.4 h; in series [25], 0.2 h. For the same compound, the AUC(0-t) is 540 ng·h/mL in series [19] and 2760 ng·h/mL in [20]. The half-life in [21] was 2.25 h; in [24], 4.2 h. Also, the highest concentration (Cmax) came to 870 ng/mL in [22] and 420 ng/mL in series [23].

As for `CCC(=O)Nc1cc2c(NCc3ccc(OC)c(Cl)c3)ncnc2c(CCO)c1OC`, the remaining at 1 h in series [5] came to 3%; in series [6], 85%; in series [9], 96%.
